Compound activity: PubChem BioAssay, Broad Institute
Only a selection was taken, and hits are over-represented in it overall.
T cruzi intra: blocks T. cruzi growth inside host cells | intracellular Trypanosoma cruzi in host cells, plate reader | activity score (inhibition), % at 5.01 µM | actives 4.9% (n = 22,000) | AID 651903; in the data active = activity score above about 55%; inconclusive = no clear call, values can overlap the other calls;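 note: parasites and compound incubated about four days before reading; 0% = median of neutral control wells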
INS-1E rescue: INS-1E beta cell protection from cytokine death; protection from cytokine-induced ATP loss, % at 10 µM; INS-1E cytokine-induced death, ATP luminescence, 48 h; normalised: neutral wells 0, positive control 100; actives 0.1% (n = 20,000); AID 488910;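 active = mean replicate protection from cytokine-induced ATP loss at least 50% and at least 75% of replicates each reaching 50%; inconclusive = meets only one of the two criteria, mean or replicate share; inactive = fails both the mean and replicate share criteria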
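Material: INS-1E rat cells; Quantity: 8000 cells/well; Buffer or medium: phenol-red-free RPMI with 5% fetal bovine serum; Probe or stimulus: cytokine cocktail of IFN-γ, TNF-α and IL-1β; Compound dosing: single test concentration per compound, delivered by pin transfer; Incubation: 48 h co-treatment, 10 min post-lysis read; Signal: CellTiter-Glo luminescence.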
A1 apoptosis 2: compounds inhibiting A1, read as caspase activation. 24,000 tested, under 10 active. caspase activation, % (test concentration not listed). AID 2465. MEF A1-2A-BIM cells, caspase-Glo luminescence, 3 h; percent of clofoctol response, DMSO zero; in the data active = caspase activation above about 5.9%; inconclusive = no clear call, values can overlap the other calls; inactive = below about 2.2%
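Test system – A1-2A-BIM-expressing MEF cells · Input – 2500 cells/well · Medium – RPMI-1640 growth medium with 10% FBS · Compound dosing – 50 nL pinned compound · Timing – 3 h compound exposure at 37 °C · Technique – Caspase-Glo luminescence (DEVD substrate) · Evaluation – Caspase-3/7 activity from luminescence increase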
The depositor's hits bear a star; ? = inconclusive; · = no result given.

SMILES	T cruzi intra	INS-1E rescue	A1 apoptosis 2
O=C(O)c1cccc(/C=N/NC(=O)c2ccccn2)c1	-11.7	1.4	-6.6
C[C@@H]1CN([C@@H](C)CO)C(=O)Cc2cc(NC(=O)Nc3ccc(C(F)(F)F)cc3)ccc2O[C@@H]1CN(C)CC1CCCCC1	77.0*	-45.9	·
Cc1ccc(S(=O)(=O)N(C)C[C@@H]2Oc3ncc(C#Cc4ccc(C(F)(F)F)cc4)cc3C(=O)N([C@H](C)CO)C[C@@H]2C)cc1	89.3*	-3.1	1.5
O=C(N/N=C/c1cccnc1Cl)c1ccccn1	-7.8	-0.3	-6.8
O=C(N/N=C/c1ccccc1[N+](=O)[O-])c1ccccc1O	-8.1	-75.3	-11.7
C[C@@H]1CN([C@@H](C)CO)C(=O)c2cccc(NS(=O)(=O)c3ccc(Cl)cc3)c2O[C@@H]1CN(C)Cc1ccc(Oc2ccccc2)cc1	66.5*	-87.3	0.1
C[C@@H]1CN([C@@H](C)CO)C(=O)Cc2cc(N(C)C)ccc2O[C@H]1CN(C)Cc1ccc(C(=O)Nc2ccccc2N)cc1	·	·	-0.2
CC(C)=CCC[C@H](C)C/C=N/NC(=O)CCCCC(=O)NO	9.9	12.8	-0.3
C[C@@H]1CN([C@H](C)CO)C(=O)c2cccc(NC(=O)c3ccncc3)c2O[C@H]1CN(C)CC1CC1	55.8*	4.5	0.7
C[C@H]1CCCCO[C@H](CN(C)C(=O)Nc2ccc(C(F)(F)F)cc2)[C@@H](C)CN([C@@H](C)CO)C(=O)c2cc(NC(=O)Nc3ccc(F)cc3)ccc2O1	·	·	-1.2
C[C@@H]1CN([C@H](C)CO)C(=O)Cc2cc(NS(=O)(=O)c3ccc(Cl)cc3)ccc2O[C@@H]1CN(C)Cc1ccc2c(c1)OCO2	60.1*	-10.7	·
C[C@H](CO)N1C[C@H](C)[C@H](CN(C)S(=O)(=O)c2cccc(F)c2)Oc2ncc(C#Cc3ccccc3)cc2C1=O	51.5	·	-0.5
COC(=O)CCCCCCC(=O)N/N=C/CNC(=O)OC(C)(C)C	-2.2	-9.2	-0.2
C[C@H]1CN([C@@H](C)CO)C(=O)Cc2cc(NS(=O)(=O)c3ccc(F)cc3)ccc2O[C@@H]1CN(C)Cc1ccc(C(F)(F)F)cc1	61.3*	-17.2	·
COC(=O)CCCCCCC(=O)N/N=C/c1ccc(-c2cccc(Cl)c2)o1	26.9	4.5	-2.7
C[C@@H]1CCCCO[C@@H](CN(C)Cc2ccc(Cl)c(Cl)c2)[C@@H](C)CN([C@H](C)CO)C(=O)c2cc(NC(=O)Nc3ccc(C(F)(F)F)cc3)ccc2O1	75.8*	-18.5	·
C[C@@H]1CCCCO[C@@H](CN(C)C(=O)Nc2ccc(C(F)(F)F)cc2)[C@@H](C)CN([C@H](C)CO)C(=O)c2cc(NC(=O)CCC(F)(F)F)ccc2O1	13.0	4.9	·
C[C@@H]1CN([C@H](C)CO)C(=O)c2cccc(NC(=O)C3CCCCC3)c2O[C@@H]1CN(C)Cc1ccc(-c2ccccc2)cc1	45.6	-64.6	·
C[C@H](CO)N1C[C@H](C)[C@H](CN(C)Cc2ccc(Cl)c(Cl)c2)Oc2ccc(NS(=O)(=O)c3ccccc3)cc2CC1=O	37.5	-5.2	0.3
C[C@H]1CN([C@@H](C)CO)C(=O)Cc2cc(NS(=O)(=O)c3ccccc3)ccc2O[C@H]1CN(C)Cc1ccc(Cl)c(Cl)c1	24.7	-28.9	-0.5
O=C(O)CCCCCCC(=O)N/N=C/c1ccc(N(c2ccccc2)c2ccccc2)cc1	·	·	0.3
COc1cc2c(cc1OC)CN(C(=O)[C@@H]1[C@H]3C(=O)O[C@H](c4ccccc4)[C@H](c4ccccc4)N3[C@H](c3ccccc3OCCO)[C@@]13C(=O)Nc1ccc(C#CCCO)cc13)CC2	·	·	-1.5
O=C(NO)c1ccc(C(=O)N/N=C/c2ccccc2Br)cc1	13.8	-6.3	-1.6
COc1ccc(NC(=O)Nc2ccc3c(c2)CC(=O)N([C@H](C)CO)C[C@H](C)[C@H](CN(C)Cc2ccc(Oc4ccccc4)cc2)O3)cc1	32.1	-37.1	0.0
C[C@@H]1CN([C@H](C)CO)C(=O)c2cccc(NC(=O)c3ccncc3)c2O[C@@H]1CN(C)Cc1ccncc1	-22.1	11.6	0.3
SMILES	T cruzi intra	INS-1E rescue	A1 apoptosis 2
Cc1noc(C)c1S(=O)(=O)Nc1ccc2c(c1)CC(=O)N([C@H](C)CO)C[C@H](C)[C@H](CN(C)Cc1ccc(Cl)c(Cl)c1)O2	52.7	-10.4	0.9
C[C@H](CO)N1C[C@H](C)[C@@H](CN(C)Cc2ccc(Oc3ccccc3)cc2)Oc2c(NC(=O)Nc3ccc(F)cc3)cccc2C1=O	59.5*	-35.9	1.0
COc1ccc(S(=O)(=O)Nc2ccc3c(c2)CC(=O)N([C@H](C)CO)C[C@@H](C)[C@@H](CN(C)Cc2ccc(Cl)c(Cl)c2)O3)cc1	55.2*	-12.4	-0.8
O=C(NO)c1cccc(C(=O)N/N=C/c2ccc([N+](=O)[O-])c(O)c2)c1	4.8	2.6	-1.2
O=C(CCCCCC(=O)N/N=C/c1ccc([N+](=O)[O-])s1)NO	64.3*	19.7	·
C[C@H](CO)N1C[C@H](C)[C@H](CN(C)Cc2ccc(Oc3ccccc3)cc2)Oc2ccc(N(C)C)cc2CC1=O	34.4	-16.0	·
C[C@H]1CN([C@@H](C)CO)C(=O)Cc2cc(N(C)C)ccc2O[C@@H]1CN(C)Cc1ccccc1	58.2*	-6.5	0.5
COc1ccc(S(=O)(=O)Nc2ccc3c(c2)CC(=O)N([C@H](C)CO)C[C@@H](C)[C@@H](CN(C)Cc2ccc(C(=O)Nc4ccccc4N)cc2)O3)cc1	50.1	-18.2	0.3
CCCN(C)C[C@@H]1Oc2ncc(-c3cc4ccccc4o3)cc2C(=O)N([C@H](C)CO)C[C@@H]1C	?	·	1.1
O=C(N/N=C\c1cccc(O)c1O)c1ccccc1O	68.2*	-132.9	·
COc1ccc(CN(C)C[C@@H]2OCCCC[C@H](C)Oc3ccc(NC(=O)Nc4ccc(C(F)(F)F)cc4)cc3C(=O)N([C@@H](C)CO)C[C@H]2C)cc1	·	·	1.0
C[C@H]1CN([C@@H](C)CO)C(=O)c2cccc(NS(=O)(=O)c3ccc(Cl)cc3)c2O[C@H]1CN(C)Cc1ccc(C(=O)Nc2ccccc2N)cc1	60.3*	7.7	-0.3
CN(C)CCCOc1ccc(/C=N/NC(=O)CCCCCC(=O)NO)cc1	·	·	0.7
C[C@H]1CN([C@@H](C)CO)C(=O)CCCn2nncc2CO[C@@H]1CN(C)S(=O)(=O)c1ccc(Oc2ccccc2)cc1	73.1*	1.8	1.1
C[C@@H]1CN([C@H](C)CO)C(=O)Cc2cc(NS(=O)(=O)c3cccs3)ccc2O[C@H]1CN(C)Cc1ccc(C(=O)Nc2ccccc2N)cc1	44.3	1.9	·
C[C@@H]1CCCCO[C@H](CN(C)C(=O)Nc2ccc(C(F)(F)F)cc2)[C@H](C)CN([C@H](C)CO)C(=O)c2cc(NC(=O)C3CCCCC3)ccc2O1	·	·	-1.0
C[C@H](CO)N1C[C@H](C)[C@H](CN(C)S(=O)(=O)c2ccc(F)cc2)Oc2ncc(C#Cc3ccc(C(F)(F)F)cc3)cc2C1=O	85.4*	·	-0.9
COc1ccc(S(=O)(=O)Nc2ccc3c(c2)CC(=O)N([C@H](C)CO)C[C@@H](C)[C@H](CN(C)Cc2ccccc2)O3)cc1	66.4*	3.4	-0.2
